Measured values reported in article PMC7111758 (Tetrahedron, 2019).

Columns and labels:
HEL cells = experiment: Cytotoxicity, microscopically detectable alteration of cell morphology; assay type: cell-based, human; settings: for Cytotoxicity MCC (minimum cytotoxic concentration): microscopically detectable alteration of cell morphology
[1] = Cytostatic activity, inhibition of HEL cell growth; assay type: cell-based; settings: human, HEL cells
Method in brief: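 HEL cells seeded at 5 × 10^3 cells/well, allowed to proliferate 24 h, then given medium with different concentrations of test compound. After three days at 37 °C, cell number counted with a Coulter counter. CC50 is the concentration reducing proliferation by 50% relative to untreated control cell counts.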

[2] = test system: herpes simplex virus type 2 (HSV-2) strain G; experiment: Antiviral assay, virus-induced cytopathic effect in HEL cells, HSV-2 G; assay type: cell-based; settings: Human alphaherpesvirus 2, HEL, read-out: Antiviral activity - EC50 HSV-2 G (TK+)
[3] = test system: varicella-zoster virus (VZV) strain Oka (TK+); experiment: microbe, parasite or virus in culture; assay type: cell-based; settings: Human alphaherpesvirus 3, HEL, read-out: Antiviral activity - EC50 VZV Oka (TK+)
vaccinia virus (VACV) = experiment: microbe, parasite or virus in culture; assay type: cell-based; settings: for EC50: Orthopoxvirus vaccinia, HEL, read-out: Antiviral activity - EC50 VACV
adenovirus-2 = experiment: Antiviral assay, virus-induced cytopathic effect, adenovirus-2; assay type: cell-based; settings: for EC50: Human mastadenovirus C, read-out: Antiviral activity - EC50 Adeno-2
[4] = test system: human cytomegalovirus (HCMV) strain Davis; experiment: Antiviral assay, virus-induced cytopathic effect in HEL cells, HCMV Davis; assay type: cell-based; settings: Human betaherpesvirus 5, HEL, read-out: Antiviral activity - EC50 HCMV Davis
[5] = test system: human cytomegalovirus (HCMV) strain AD-169; experiment: Antiviral assay, virus-induced cytopathic effect in HEL cells, HCMV AD-169; assay type: cell-based; settings: HCMV replication; compared with reference drug ganciclovir

Compound	Cytotoxicity MCC (minimum cytotoxic concentration) (HEL cells) [µM]	CC50 at 3 days [1] [µM]	EC50 [2] [µM]	EC50 [3] [µM]	EC50 (vaccinia virus (VACV)) [µM]	EC50 (adenovirus-2) [µM]	EC50 [4] [µM]	cytotoxicity for HEL cells (HEL cells; no cytotoxicity up to the highest concentration tested) [µM]	EC50 against HCMV relative to ganciclovir [5]	activity against adenoviruses (adenovirus-2; in words)	activity against vaccinia virus (poxvirus) (vaccinia virus (VACV))
O=c1[nH]c(=O)n([C@H]2C[C@H](O)[C@@H](CO)O2)cc1/C=C/Br [BVDU, brivudine, reference compound]	>300	> 300	123 ± 26	0.023 ± 0.021	11.3 ± 6.4						
CCOC(=O)C(C)NP(=O)(COC(CF)CN1CN2C=C(c3ccc([N+](=O)[O-])cc3)NC2=NC1=O)NC(C)C(=O)OCC (centres unmarked) [19b, Diethyl 2,2'-(((((1-fluoro-3-(7-(4-nitrophenyl)-2-oxo-2,8-dihydroimidazo[1,2-a][1,3,5]triazin-3(4H)-yl)propan-2-yl)oxy)methyl)phosphoryl)bis(azanediyl))-dipropionate]	>100		> 100	> 100	> 100	> 100	> 100				
Nc1nc(O)c2ncn(COC(CO)CO)c2n1 [GCV, ganciclovir, reference compound]	>350	> 350	0.03		> 100		3 ± 2.7				
Nc1ccn(C[C@@H](CO)OCP(=O)(O)O)c(=O)n1 [CDV, cidofovir, reference compound]	>300	> 300	1.3 ± 0.4		26 ± 12	8.3 ± 2.1	0.73 ± 0.31				
CC(=O)O.NC1=NC(=O)N(CC(O)C(F)(F)F)CN1 (centres unmarked) [compound 23, 6-Amino-4-oxo-3-(3,3,3-trifluoro-2-hydroxypropyl)-1,2,3,4-tetrahydro-1,3,5-triazin-1-ium acetate]	>100		> 100	> 100	> 100	> 100	> 100				
Nc1ncn(C[C@@H](CF)OCP(=O)(O)O)c(=O)n1 [compound 9, (S)-{[1-(4-Amino-2-oxo-1,3,5-triazin-1(2H)-yl)-3-fluoropropan-2-yl]oxymethyl}phosphonic acid]	>100		> 100	> 100	> 100	> 100	> 100				
CCOC(=O)C(C)NP(=O)(COC(CF)CN1CN2C=C(c3ccc(OC)cc3)NC2=NC1=O)NC(C)C(=O)OCC (centres unmarked) [19c, Diethyl 2,2'-(((((1-fluoro-3-(7-(4-methoxyphenyl)-2-oxo-2,8-dihydroimidazo[1,2-a][1,3,5]triazin-3(4H)-yl)propan-2-yl)oxy)methyl)phosphoryl)bis(azanediyl))-dipropionate]	>100		> 100	> 100	> 100	> 100	> 100				
Nc1ncn(CC(O)C(F)(F)F)c(=O)n1 (centres unmarked) [compound 22, 4-Amino-1-(3,3,3-trifluoro-2-hydroxypropyl)-1,3,5-triazin-2(1H)-one]	>446	> 446	230 ± 29	40.6 ± 11.7	> 446	268 ± 178	200 ± 17.8				
CC(C)OP(=O)(CO[C@H](CF)Cn1cnc(N)nc1=O)OC(C)C [8a, Diisopropyl (S)-{[(1-(4-amino-2-oxo-1,3,5-triazin-1(2H)-yl)-3-fluoropropan-2-yl)oxy]methyl}phosphonate]	>100	> 100	17.5 ± 10.6	11.7 ± 4	> 100	> 100	7.9 ± 5.5	> 100	about three times higher	inactive	inactive
NC1=NC(=O)N(C[C@@H](CF)OCP(=O)(O)O)CN1 [compound 13, (S)-1-[3-Fluoro-2-(phosphonomethoxy)propyl]-5,6-dihydro-5-azacytosine]	>100		> 100	> 100	> 100	> 100	> 100				
Nc1ncn(CC(OCP(=O)(O)O)C(F)(F)F)c(=O)n1 (centres unmarked) [compound 25, {[(3-(4-Amino-2-oxo-1,3,5-triazin-1(2H)-yl)-1,1,1-trifluoropropan-2-yl)oxy]methyl}phosphonic acid]	>100		> 100	> 100	> 100	> 100	> 100				
CCOC(=O)C(C)NP(=O)(COC(CF)CN1CN2C=C(c3ccccc3)NC2=NC1=O)NC(C)C(=O)OCC (centres unmarked) [19a, Diethyl 2,2'-(((((1-fluoro-3-(2-oxo-7-phenyl-2,8-dihydroimidazo[1,2-a][1,3,5]triazin-3(4H)-yl)propan-2-yl)oxy)methyl)phosphoryl)bis(azanediyl))-dipropionate]	>100		> 100	> 100	> 100	> 100	> 100				
Nc1nc2c(ncn2COCCO)c(=O)[nH]1 [ACV, acyclovir, reference compound]	>440	> 440	0.21 ± 0.12		> 250						
